Test results from ChEMBL document CHEMBL1157852, “Modulation of doxorubicin activity in cancer cells by conjugation with fatty acyl and terpenyl hydrazones” (Eur J Med Chem, 2010).
Active and inactive are the calls of the source. The calls are words filed in the database; no cut-off is given here.

Tests used:
[1] = Cytotoxicity against human 518A2 cells after 24 hrs by MTT assay; format: functional, cell-based; conditions: 518A2, 24 h
Outline: (§1)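 MTT assay. Cells seeded and cultured 24 h, then exposed to compound for 24, 48 or 72 h. MTT added to a final 0.05% (HL-60, 518A2) or 0.1% (KB-V1, MCF-7) for 2 h. Formazan dissolved in 10% SDS/DMSO with 0.6% acetic acid; absorbance read at 570 nm against 630 nm background. Viability taken relative to untreated controls (100%). IC50 from concentration-response curves, mean ± SD of four independent experiments.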

[2] = Cytotoxicity against human 518A2 cells after 48 hrs by MTT assay; format: functional, cell-based; conditions: 518A2, 48 h; outline: as §1
[3] = Cytotoxicity against human 518A2 cells after 72 hrs by MTT assay; format: functional, cell-based; conditions: 518A2, 72 h; outline: as §1
HL-60 [4] = test: Cytotoxicity against human HL60 cells after 24 hrs by MTT assay; format: functional, cell-based; conditions: HL-60, 24 h; outline: as §1
HL-60 [5] = test: Cytotoxicity against human HL60 cells after 48 hrs by MTT assay; format: functional, cell-based; conditions: HL-60, 48 h; outline: as §1
HL-60 [6] = test: Cytotoxicity against human HL60 cells after 72 hrs by MTT assay; format: functional, cell-based; conditions: HL-60, 72 h; outline: as §1
[7] = Cytotoxicity against human vinblastine-resistant KBV1 cells after 24 hrs by MTT assay; format: functional, cell-based; conditions: KB-V1, 24 h; outline: as §1
[8] = Cytotoxicity against human vinblastine-resistant KBV1 cells after 48 hrs by MTT assay; format: functional, cell-based; conditions: KB-V1, 48 h; outline: as §1
[9] = Cytotoxicity against human vinblastine-resistant KBV1 cells after 72 hrs by MTT assay; format: functional, cell-based; conditions: KB-V1, 72 h; outline: as §1
[10] = Cytotoxicity against human vinblastine-resistant KBV1 cells after 72 hrs by MTT assay in presence of 24 mM ABC transporter inhibitor verapamil hydrochloride; format: functional, cell-based; conditions: KB-V1, 72 h, in the assay text read “24 uM” for “24 mM”
Outline: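 MTT viability assay on P-gp-overexpressing KB-V1/Vbl cells with 24 µM verapamil hydrochloride added before the compound; 72 h exposure. Formazan read at 570/630 nm relative to untreated controls. IC50 from concentration-response curves, mean ± SD of four independent experiments.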

HL-60 [11] = test: Induction of apoptosis in human HL60 cells assessed as DNA ladder formation at 5 uM after 24 hrs by agarose gel electrophoresis; format: functional, cell-based
Outline: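 HL-60 cells incubated with 5 µM compound for 24 h, then examined for DNA ladder patterns.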

HL-60 [12] = test: Induction of apoptosis in human HL60 cells assessed as increase of caspase 3 activity at 5 uM after 4 hrs by luminometric assay; format: functional, cell-based
Outline: (§2)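 HL-60 and 518A2 cells treated with 5 µM compound and sampled at intervals from 1 to 24 h. Lysed in 50 mM Tris-HCl pH 7.4, 150 mM NaCl, 1% Triton X-100 with protease inhibitors for 15 min at 4 °C, spun at 800 g. Protein measured by Bradford. Caspase-3/7, -8 and -9 activities read with luminogenic peptide substrates; reported as relative luminescence.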

HL-60 [13] = test: Induction of apoptosis in human HL60 cells assessed as increase of caspase 3 activity at 5 uM after 12 hrs by luminometric assay; format: functional, cell-based; outline: as §2
HL-60 [14] = test: Induction of apoptosis in human HL60 cells assessed as increase of caspase 8 activity at 5 uM after 4 to 24 hrs by luminometric assay; format: functional, cell-based; outline: as §2
HL-60 [15] = test: Induction of apoptosis in human HL60 cells assessed as increase of caspase 9 activity at 5 uM after 12 hrs by luminometric assay; format: functional, cell-based
Outline: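 HL-60 leukaemia cells were treated with test compound and sampled at intervals from 1 to 24 h. Protein was measured by Bradford. Caspase-9 (Caspase-Glo 8 for line 1) was read from a luminogenic peptide substrate as relative luminescence.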

518A2 [16] = test: Induction of apoptosis in human 518A2 cells assessed as increase of caspase 8 activity at 5 uM measured up to 12 hrs by luminometric assay; format: functional, cell-based; outline: as §2
518A2 [17] = test: Induction of apoptosis in human 518A2 cells assessed as increase of caspase 3 activity at 5 uM measured up to 12 hrs by luminometric assay; format: functional, cell-based; outline: as §2
518A2 [18] = test: Induction of apoptosis in human 518A2 cells assessed as increase of caspase 9 activity at 5 uM after 8 to 12 hrs by luminometric assay; format: functional, cell-based; outline: as §2
518A2 [19] = test: Induction of apoptosis in human 518A2 cells assessed as increase of ratio of Bax to Bcl-2 mRNA expression at 5 uM after 6 to 18 hrs by RT-PCR analysis; format: functional, cell-based
Outline: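 518A2 cells exposed to 5 µM compound for 6 h or 18 h. bax and bcl-2 mRNA quantified by real-time PCR, normalised to GAPDH, and expressed as the bax/bcl-2 ratio.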

HL-60 [20] = test: Induction of apoptosis in human HL60 cells assessed as increase of Bcl-2 mRNA expression at 5 uM up to 24 hrs by […] analysis; format: functional, cell-based
HL-60 [21] = test: Induction of apoptosis in human HL60 cells assessed as increase of Bax mRNA expression at 5 uM up to 24 hrs by […] analysis; format: functional, cell-based
518A2 [22] = test: Induction of apoptosis in human 518A2 cells assessed as increase of Bcl-2 mRNA expression at 5 uM up to 24 hrs by […] analysis; format: functional, cell-based
518A2 [23] = test: Induction of apoptosis in human 518A2 cells assessed as appearance of intact mitochondria in cytosol at 5 uM after 6 hrs using JC1 dye relative to control; format: functional
Outline: (§3)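 Mitochondrial membrane potential measured with JC-1. Cells exposed to 5 µM compound for 6 or 18 h, pelleted at 400 g, stained with 0.2× JC-1 at 37 °C for 15 min (HL-60) or 35 min (518A2), washed and resuspended in PBS. Red fluorescence (ex 585/em 590 nm) and green (ex 510/em 527 nm) read; red/green ratio relative to untreated controls (100%). Mean ± SD, four independent experiments.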

518A2 [24] = test: Induction of apoptosis in human 518A2 cells assessed as appearance of intact mitochondria in cytosol at 5 uM after 18 hrs using JC1 dye relative to control; format: functional; outline: as §3
HL-60 [25] = test: Induction of apoptosis in human HL60 cells assessed as appearance of intact mitochondria in cytosol at 5 uM after 6 hrs using JC1 dye relative to control; format: functional; outline: as §3
HL-60 [26] = test: Induction of apoptosis in human HL60 cells assessed as appearance of intact mitochondria in cytosol at 5 uM after 18 hrs using JC1 dye relative to control; format: functional; outline: as §3
[27] = Cytotoxicity against human 518A2 cells assessed as increase in ROS production at 5 uM after 24 hrs by NBT reduction assay relative to control; format: functional
Outline: (§4)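 NBT assay. HL-60 cells (0.5×10⁶/mL) or trypsinised 518A2 cells (5×10⁴/mL) pre-incubated 24 h at 37 °C, then given compound at a final 5 µM for 24 or 72 h. Medium removed; cells incubated with 0.1% NBT for 1 h (HL-60) or 4 h (518A2). Diformazan dissolved in 2 M KOH/DMSO; A630 read against 405 nm. Given as % of untreated controls; double quadruplicates.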

[28] = Cytotoxicity against human 518A2 cells assessed as increase in ROS production at 5 uM after 72 hrs by NBT reduction assay relative to control; format: functional; outline: as §4
HL-60 [29] = test: Cytotoxicity against human HL60 cells assessed as increase in ROS production at 5 uM after 24 hrs by NBT reduction assay relative to control; format: functional; outline: as §4
HL-60 [30] = test: Cytotoxicity against human HL60 cells assessed as increase in ROS production at 5 uM after 72 hrs by NBT reduction assay relative to control; format: functional; outline: as §4

Structure (SMILES): COc1cccc2c1C(=O)c1c(O)c3c(c(O)c1C2=O)C[C@@](O)(C(=O)CO)C[C@@H]3O[C@H]1C[C@H](N)[C@H](O)[C@H](C)O1.Cl [DOXORUBICIN HYDROCHLORIDE]
- IC50 [1]: 0.34 µM
- IC50 [2]: 0.17 µM
- IC50 [3]: 0.12 µM
- IC50 (HL-60 [4]): 0.22 µM
- IC50 (HL-60 [5]): 0.1 µM
- IC50 (HL-60 [6]): 0.08 µM
- IC50 [7]: 59.9 µM
- IC50 [8]: 35.6 µM
- IC50 [9]: 18.3 µM
- IC50 [10]: 1.02 µM
- Activity (HL-60 [11]): Active
- Activity (HL-60 [12]): Active
- Activity (HL-60 [13]): Active
- Activity (HL-60 [14]): Active
- Activity (HL-60 [15]): Active
- Activity (518A2 [16]): inactive
- Activity (518A2 [17]): inactive
- Activity (518A2 [18]): Active
- Activity (518A2 [19]): Active
- Activity (HL-60 [20]): Active
- Activity (HL-60 [21]): inactive
- Activity (518A2 [22]): inactive
- Activity (518A2 [23]): 98%
- Activity (518A2 [24]): 74%
- Activity (HL-60 [25]): 83%
- Activity (HL-60 [26]): 28%
- Activity [27]: 2.5%
- Activity [28]: 15.4%
- Activity (HL-60 [29]): 2.8%
- Activity (HL-60 [30]): 5.6%
